Assays:
Beta-secretase 1 [1] = biological target: T1, Beta-secretase 1 (Homo sapiens, UniProt P56817); experiment: Inhibition of BACE1 by ECL assay
Beta-secretase 1 [2] = biological target: T1, Beta-secretase 1; experiment: Inhibition of BACE1 assessed as effect on soluble APPbeta N-terminal fragment secretion in HEK293T cells; format: cell-based, HEK-293T
LLC-PK1 = experiment: Ratio of permeability from basolateral to apical over apical to basolateral side in LLC-PK1 cells transfected with MDR1 by PGP assay; format: ADME, cell-based; conditions: human
[3] = Ratio of drug level in APP-YAC mouse brain to IC50 for BACE1 in HEK293T cells; format: ADME, cell-based; conditions: hek-293t
Mus musculus = experiment: Reduction of beta amyloid protein 40 level in transgenic APP-YAC mouse at 50 mg/kg, iv after 3 hrs relative to control; format: functional; parameters: scale not given: the % may be the effect or the level left
Method in brief: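 APP-YAC mice (human WT APP on a yeast artificial chromosome) given i.v. bolus; brain Aβ40 measured at 0.5–4.5 h (time course, 50 mg/kg) and at 3.0 h across 6.25–50 mg/kg; reduction relative to vehicle-treated animals, Tukey-Kramer HSD statistics; γ-secretase inhibitor as positive control.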

[4] = Drug level in APP-YAC mouse brain at 50 mg/kg, iv after 0.5 hrs; format: ADME, organism-based; parameters: dose 50 mg/kg, route intravenous; conditions: read-out: Drug uptake
Method in brief: (§1)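 Time course: transgenic mice expressing human WT APP from a yeast artificial chromosome given a 50 mg/kg i.v. bolus; brain drug concentration measured at 0.5, 1.5, 3 and 4.5 h post-dose.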

[5] = Drug level in APP-YAC mouse brain at 50 mg/kg, iv after 4.5 hrs; format: ADME, organism-based; parameters: dose 50 mg/kg, route intravenous; conditions: read-out: Drug uptake; method in brief: as §1
Brain [6] = experiment: Drug level in APP-YAC mouse brain at 50 mg/kg, iv; format: ADME, organism-based; parameters: dose 50 mg/kg, route intravenous; conditions: in vivo, read-out: Drug uptake
Method in brief: (§2)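 Dose response: APP-YAC transgenic mice given i.v. bolus doses of 6.25, 12.5, 25 or 50 mg/kg; brain drug concentration determined 3.0 h post-dose.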

Brain [7] = experiment: Drug level in APP-YAC mouse brain at 25 mg/kg, iv; format: ADME, organism-based; parameters: dose 25 mg/kg, route intravenous; conditions: in vivo, read-out: Drug uptake; method in brief: as §2
Rattus norvegicus = experiment: Plasma clearance in rat at 2 mg/kg, iv; format: ADME, organism-based; parameters: dose 2 mg/kg, route intravenous; conditions: in vivo
[8] = Volume of distribution in rat at 2 mg/kg, iv; format: ADME, organism-based; parameters: dose 2 mg/kg, route intravenous; conditions: in vivo, read-out: Vdss
[9] = Cmax in rat at 10 mg/kg, po; format: ADME, organism-based; parameters: dose 10 mg/kg, route oral; conditions: in vivo
[10] = Oral bioavailability in rat; format: ADME, organism-based; conditions: in vivo
[11] = Half life in rat at 2 mg/kg, iv; conditions: in vivo
[12] = Drug level in APP-YAC mouse brain at 20 mg/kg, iv after 30 mins; format: ADME, organism-based; parameters: dose 20 mg/kg, route intravenous; conditions: read-out: Drug uptake
Method in brief: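 Brain penetration: brain concentration in mice measured 30 min after a 20 mg/kg i.v. dose, n of 3, reported in nM.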

T1 sequence (P56817 whole entry, the tested form may be a part): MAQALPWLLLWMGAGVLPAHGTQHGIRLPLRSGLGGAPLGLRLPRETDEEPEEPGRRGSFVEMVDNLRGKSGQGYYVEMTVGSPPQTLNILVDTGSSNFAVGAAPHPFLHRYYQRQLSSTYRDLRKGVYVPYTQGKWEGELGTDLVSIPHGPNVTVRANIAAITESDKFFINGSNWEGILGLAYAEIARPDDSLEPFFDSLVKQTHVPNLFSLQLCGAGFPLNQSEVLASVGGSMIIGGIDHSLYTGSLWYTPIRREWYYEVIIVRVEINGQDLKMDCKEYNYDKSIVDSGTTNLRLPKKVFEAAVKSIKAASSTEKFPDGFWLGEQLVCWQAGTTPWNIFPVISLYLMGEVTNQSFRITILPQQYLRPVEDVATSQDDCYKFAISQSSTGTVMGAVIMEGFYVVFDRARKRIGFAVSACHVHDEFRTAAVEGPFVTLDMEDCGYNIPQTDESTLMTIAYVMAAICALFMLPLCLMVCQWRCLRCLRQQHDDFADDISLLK

IC50 (Beta-secretase 1 [1]) [nM] | IC50 (Beta-secretase 1 [2]) [nM] | Ratio (LLC-PK1) | Ratio [3] | concentration at 0.5 h [12] [nM] | SMILES | other results
2 | 49 | > 50 | 11.4 | – | CC(C)S(=O)(=O)N(C)c1cc(C(=O)N[C@@H](Cc2ccccc2)[C@@H](N)CF)cc(NC[C@H]2C[C@@H]2C)n1 | Activity (Mus musculus): 34%; concentration at 0.5 h [4]: 5800 nM; concentration at 4.5 h [5]: 700 nM; concentration (Brain [6]): 1900 nM; concentration (Brain [7]): 700 nM; clearance (Rattus norvegicus): 45.8 mL/min/kg; Vd [8]: 3.9 L/kg; Cmax [9]: 300 nM; bioavailability [10]: 13%; half-life [11]: 1.6 h
1100 | – | – | – | – | CN(c1cc(C(=O)N[C@H](CO)Cc2cc(F)cc(F)c2)cc(NCC2CC2)n1)S(C)(=O)=O | –
18 | 910 | 4.8 | 3.4 | – | CC(C)S(=O)(=O)N(C)c1cc(C(=O)N[C@@H](Cc2ccccc2)[C@@H](N)CF)cc(N(C)C[C@H]2C[C@@H]2C)n1 | clearance (Rattus norvegicus): 59.1 mL/min/kg; Vd [8]: 4.2 L/kg; Cmax [9]: 200 nM; bioavailability [10]: 8%
350 | > 20000 | 3.6 | < 0.07 | 1400 | CCCN(CC1CC1)c1cc(C(=O)N[C@H](CO)Cc2ccccc2)cc(N(C)S(=O)(=O)C(C)C)n1 | –
14 | > 20000 | – | – | – | CC(C)S(=O)(=O)N(C)c1cc(C(=O)N[C@H](CO)Cc2cc(F)cc(F)c2)cc(NC[C@H]2C[C@@H]2C)n1 | –
– | – | – | – | 3080 | CC1CC1CN(C)c1cc(C(=O)N[C@@H](Cc2cc(F)cc(F)c2)[C@@H](N)CF)cc(N(C)S(=O)(=O)C(C)C)n1 (mixture of isomers) | –
– | – | – | – | 560 | CC1CC1CNc1cc(C(=O)N[C@@H](Cc2ccccc2)[C@@H](N)CF)cc(N(C)S(=O)(=O)C(C)C)n1 (mixture of isomers) | –
